Molecules are shown by their SMILES.

Sequence of ALK tyrosine kinase receptor (Q9UM73 whole entry): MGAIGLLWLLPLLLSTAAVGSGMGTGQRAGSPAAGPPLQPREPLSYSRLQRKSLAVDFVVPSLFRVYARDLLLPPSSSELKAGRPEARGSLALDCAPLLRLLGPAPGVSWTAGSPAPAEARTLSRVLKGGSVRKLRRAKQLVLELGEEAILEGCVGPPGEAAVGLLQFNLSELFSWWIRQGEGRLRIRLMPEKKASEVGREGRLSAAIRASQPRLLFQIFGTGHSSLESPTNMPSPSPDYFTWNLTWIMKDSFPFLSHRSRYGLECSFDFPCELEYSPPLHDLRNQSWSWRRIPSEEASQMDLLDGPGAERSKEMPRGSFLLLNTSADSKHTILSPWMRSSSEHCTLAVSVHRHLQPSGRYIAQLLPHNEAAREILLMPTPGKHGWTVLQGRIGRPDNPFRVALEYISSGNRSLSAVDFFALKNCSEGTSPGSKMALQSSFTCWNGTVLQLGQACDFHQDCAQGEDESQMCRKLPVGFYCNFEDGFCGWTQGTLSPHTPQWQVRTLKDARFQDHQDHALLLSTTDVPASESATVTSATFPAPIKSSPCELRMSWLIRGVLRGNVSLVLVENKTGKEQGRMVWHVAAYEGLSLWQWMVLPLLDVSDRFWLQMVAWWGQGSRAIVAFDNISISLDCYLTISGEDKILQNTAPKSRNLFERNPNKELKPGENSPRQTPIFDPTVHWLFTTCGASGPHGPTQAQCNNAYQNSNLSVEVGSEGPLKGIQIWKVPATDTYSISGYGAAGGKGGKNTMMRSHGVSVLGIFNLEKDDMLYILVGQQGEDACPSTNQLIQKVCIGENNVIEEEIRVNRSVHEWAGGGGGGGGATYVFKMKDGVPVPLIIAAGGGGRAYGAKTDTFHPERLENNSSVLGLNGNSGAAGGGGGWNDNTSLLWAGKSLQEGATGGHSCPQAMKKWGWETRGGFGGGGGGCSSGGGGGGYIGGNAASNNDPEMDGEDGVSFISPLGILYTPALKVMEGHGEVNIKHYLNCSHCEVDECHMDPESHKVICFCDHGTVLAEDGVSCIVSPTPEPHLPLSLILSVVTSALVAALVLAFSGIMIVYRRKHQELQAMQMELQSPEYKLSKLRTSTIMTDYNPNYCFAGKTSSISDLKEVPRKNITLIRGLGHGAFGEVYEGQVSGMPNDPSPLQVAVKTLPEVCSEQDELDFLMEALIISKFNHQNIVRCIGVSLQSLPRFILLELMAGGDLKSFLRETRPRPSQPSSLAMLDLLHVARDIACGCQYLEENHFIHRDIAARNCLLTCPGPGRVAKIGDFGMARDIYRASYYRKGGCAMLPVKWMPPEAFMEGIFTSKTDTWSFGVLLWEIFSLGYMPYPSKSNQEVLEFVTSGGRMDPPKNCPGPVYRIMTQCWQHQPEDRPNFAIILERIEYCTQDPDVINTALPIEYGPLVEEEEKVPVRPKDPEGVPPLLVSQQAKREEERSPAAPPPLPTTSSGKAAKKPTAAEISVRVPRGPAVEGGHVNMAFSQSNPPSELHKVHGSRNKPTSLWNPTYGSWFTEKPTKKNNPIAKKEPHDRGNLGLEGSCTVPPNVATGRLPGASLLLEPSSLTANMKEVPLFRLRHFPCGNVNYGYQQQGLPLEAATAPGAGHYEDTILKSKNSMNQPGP

In the test the target is ALK tyrosine kinase receptor (Homo sapiens, UniProt Q9UM73). The test is described as follows: Inhibition of ALK by time-resolved fluorescence assay. In short, it runs like this:
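Baculovirus-expressed ALK (30 ng/ml) on plates coated with GST–PLC-gamma substrate in TBS. Reaction ran 15 min at 37 °C. Europium-labeled anti-phosphotyrosine antibody was added for 1 h at 37 °C, then enhancement solution for 30 min, and TRF was read. IC50 came from a variable-slope sigmoidal fit of % inhibition vs log concentration.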
What is called IC50 is the concentration at which inhibition is half-maximal. High values mean weaker potency, low ones greater potency. `O=C(c1ccc(-c2cnc3c(c2)N(Cc2cc(F)ccc2F)CCN3)cc1)N1CCC[C@H]1CN1CCCC1` displayed an IC50 of 15 nM.

`O=C1CNc2ncc(-c3ccc(C(=O)N4CCC[C@H]4CN4CCCC4)cc3)cc2N1Cc1ccccc1` returned an IC50 above 10000 nM.

The compound `CN1CCN(c2ccc(-c3cnc4c(c3)C(Cc3cc(F)ccc3F)CCN4)cn2)CC1` (stereo not drawn) gave an IC50 of 1540 nM.

On to `O=C(c1ccc(-c2cnc3c(c2)N(Cc2c(Cl)cccc2Cl)CCN3)cc1)N1CCC[C@H]1CN1CCCC1`, for which the IC50 is 27 nM.

Regarding `O=C(c1ccc(-c2cnc3c(c2)N(Cc2ccccc2)CCN3)cc1)N1CCC[C@H]1CN1CCCC1`, inhibition was half-maximal at 256 nM (IC50).

For the compound `CN1CCN(c2ccc(-c3cnc4c(c3)N(Cc3c(Cl)cccc3C(F)(F)F)CCN4)cn2)CC1`, the IC50 came to 506 nM.

The compound `O=C1CNc2ncc(-c3ccc(C(=O)N4CCC[C@H]4CN4CCCC4)cc3)cc2N1Cc1cc(F)ccc1F` showed an IC50 of 145 nM.

`CN1CCN(c2ccc(-c3cnc4c(c3)C(Oc3c(F)ccc(F)c3Cl)CCN4)cn2)CC1` (stereo not drawn) came in with an IC50 above 10000 nM.

Take `CN1CCN(c2ccc(-c3cnc4c(c3)N(C(=O)Cc3cc(F)ccc3F)CCN4)cn2)CC1`: the IC50 is above 10000 nM.

Consider `CN1CCN(c2ccc(-c3cnc4c(c3)N(S(=O)(=O)c3cc(F)ccc3F)CCN4)cn2)CC1`, for which inhibition was half-maximal at 465 nM (IC50).

Consider `O=C1CNc2ncc(-c3ccc(C(=O)N4CCC[C@H]4CN4CCCC4)cc3)cc2N1Cc1c(Cl)cccc1Cl`, for which half-maximal inhibition (IC50) was put at 278 nM. Compared with the last compound, the IC50 is about 1.7-fold lower.

Compound `CCOC(=O)c1ccc(-c2cnc3c(c2)N(Cc2cc(Cl)ccc2C(F)(F)F)CCN3)cc1` showed an IC50 above 3000 nM.

`CN1CCN(c2ccc(-c3cnc4c(c3)N(Cc3cc(Cl)ccc3Cl)CCN4C)cn2)CC1` returned an IC50 above 3000 nM.

The record behind these values is ChEMBL document CHEMBL1165965, “Synthesis and structure-activity relationships of 1,2,3,4-tetrahydropyrido[2,3-b]pyrazines as potent and selective inhibitors of the anaplastic lymphoma kinase” (Bioorg Med Chem, 2010).
